According to ChEMBL document CHEMBL4004807 (J Med Chem, 2017):
Activity calls are given as the source filed them. The calls are words filed in the database; no cut-off is given here.

Tests used:
Prostacyclin receptor [1] = target: Prostacyclin receptor (Rattus norvegicus, UniProt P43253); assay: Agonist activity at recombinant rat IP receptor expressed in CHO-K1 cells assessed as increase in intracellular cAMP level after 1 hr incubation by HTRF method; type: functional, cell-based
Outline: (§1)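 CHO-K1 clonal lines stably expressing IP at minimal levels; cells in PBS with 1 mM IBMX and 0.2% BSA, 200 000 cells/mL. 10-point, 5-fold DMSO serial dilution, top 10 μM; 1 h at room temperature, then HTRF cAMP-D2 and cryptate reagents in lysis buffer, 1 h, time-resolved fluorescence.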

[2] = target: T1, Prostaglandin D2 receptor (Homo sapiens, UniProt Q13258); assay: Agonist activity at recombinant human DP1 receptor expressed in CHO-K1 cells assessed as increase in intracellular cAMP level after 1 hr incubation by HTRF method; type: functional, cell-based
T1 sequence (Q13258 whole entry): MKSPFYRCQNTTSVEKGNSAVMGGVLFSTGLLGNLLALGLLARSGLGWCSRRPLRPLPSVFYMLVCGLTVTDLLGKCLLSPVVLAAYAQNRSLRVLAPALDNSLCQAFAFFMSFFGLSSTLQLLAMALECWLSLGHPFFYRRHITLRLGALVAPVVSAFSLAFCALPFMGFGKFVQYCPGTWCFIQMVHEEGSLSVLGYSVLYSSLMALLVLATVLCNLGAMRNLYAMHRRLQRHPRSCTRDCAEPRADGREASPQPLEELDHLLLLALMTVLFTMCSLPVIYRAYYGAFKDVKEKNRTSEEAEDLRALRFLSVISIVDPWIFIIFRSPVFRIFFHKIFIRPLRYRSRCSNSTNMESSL
Outline: (§2)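 CHO-K1 clonal line stably expressing DP1 at minimal level; HTRF cAMP assay, 1 h incubation at room temperature, time-resolved fluorescence read-out.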

Prostacyclin receptor [3] = target: T2, Prostacyclin receptor (Homo sapiens, UniProt P43119); assay: Agonist activity at recombinant human IP receptor expressed in CHO-K1 cells assessed as increase in intracellular cAMP level after 1 hr incubation by HTRF method; type: functional, cell-based; outline: as §1
Prostacyclin receptor [4] = target: T2, Prostacyclin receptor; assay: Ratio of IC50 for IP receptor in human primary platelets to EC50 for recombinant human IP receptor expressed in CHO-K1 cells; type: cell-based
[5] = Selectivity ratio of EC50 for recombinant rat IP receptor expressed in CHO-K1 cells to EC50 for recombinant human IP receptor expressed in CHO-K1 cells; type: cell-based
Prostacyclin receptor [6] = target: T2, Prostacyclin receptor; assay: Agonist activity at IP receptor in PAH patient-derived primary pulmonary arterial smooth muscle cells assessed as induction of cAMP levels after 1 hr by HTRF method; type: functional
[7] = Total clearance in Sprague-Dawley rat plasma at 2 mg/kg, iv or 10 mg/kg, po; type: ADME, organism-based
Rattus norvegicus [8] = assay: Inhibition of right ventricle hypertrophic response in Sprague-Dawley rat monocrotaline model of pulmonary arterial hypertension assessed as reduction of MCT-induced increase in ratio of right ventricular weight to left ventricle plus septum weight administered via oral gavage twice daily for 21 consecutive days starting 24 hrs after monocrotaline challenge; type: functional
Outline: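 Male rats given 60 mg/kg monocrotaline sc on day 1 (sham: saline) under 30 mg/kg ip pentobarbital; from next day for 20 days dosed by oral gavage twice daily at 10 or 30 mg/kg in 20% HPBCD in saline (vehicle control). Day 21: RV/(LV+S) weights; mPAP via catheter under 60 mg/kg pentobarbital (30 mg/kg group, n = 5); H&E lung sections, 5 animals/group.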

Rattus norvegicus [9] = assay: AUC (0 to infinity) in Sprague-Dawley rat at 10 mg/kg, po; type: ADME, organism-based; parameters: dose 10 mg/kg, route oral, time infinity; conditions: in vivo
Outline: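 Sprague-Dawley rats, single oral dose of 10.0 mg/kg; AUC0-inf from plasma concentrations.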

[10] = Volume of distribution at steady state in Sprague-Dawley rat at 2 mg/kg, iv or 10 mg/kg, po; type: ADME, organism-based; conditions: in vivo
[11] = target: T3, Prostaglandin E2 receptor EP3 subtype (Homo sapiens, UniProt P43115); assay: Agonist activity at recombinant human EP3v6 receptor expressed in melanophores assessed as induction of pigment redistribution up to 10 uM after 90 mins; conditions: 1.5 h
T3 sequence (P43115 whole entry): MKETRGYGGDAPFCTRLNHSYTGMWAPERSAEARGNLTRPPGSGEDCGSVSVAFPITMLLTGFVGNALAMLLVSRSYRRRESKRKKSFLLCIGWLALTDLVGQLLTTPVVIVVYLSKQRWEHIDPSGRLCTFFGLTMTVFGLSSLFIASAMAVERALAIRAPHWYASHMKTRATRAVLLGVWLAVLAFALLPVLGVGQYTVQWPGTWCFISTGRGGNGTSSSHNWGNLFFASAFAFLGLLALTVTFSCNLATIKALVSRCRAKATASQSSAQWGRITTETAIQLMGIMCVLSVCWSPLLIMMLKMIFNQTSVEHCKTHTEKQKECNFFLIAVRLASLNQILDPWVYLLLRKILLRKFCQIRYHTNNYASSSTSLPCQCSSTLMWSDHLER
Outline: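 Melanophores electroporated with 20 μg human EP3v6 plasmid per 400 μL cells, grown 48 h at 27 °C. Assay buffer 0.7× PBS pH 7.3 with 20 nM melatonin to aggregate pigment, 90 min at room temperature, 650 nm baseline; compounds added (10-point, 5-fold dilutions, top 10 μM final), 90 min room temperature, absorbance reread.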

[12] = target: Prostaglandin E2 receptor EP2 subtype (Homo sapiens) (UniProt P43116); assay: Agonist activity at recombinant human EP2 receptor expressed in CHO-K1 cells assessed as increase in intracellular cAMP level up to 10 uM after 1 hr incubation by HTRF method; type: functional, cell-based
[13] = target: Prostaglandin E2 receptor EP4 subtype (Homo sapiens) (UniProt P35408); assay: Agonist activity at recombinant human EP4 receptor expressed in CHO-K1 cells assessed as increase in intracellular cAMP level up to 10 uM after 1 hr incubation by HTRF method; type: functional, cell-based
Prostacyclin receptor [14] = target: T2, Prostacyclin receptor; assay: Intrinsic activity at recombinant human IP receptor expressed in CHO-K1 cells assessed as increase in intracellular cAMP level at 10 uM after 1 hr incubation by HTRF method relative to iloprost; type: functional, cell-based
Outline: (§3)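 Stably transfected CHO-K1 clones with receptor expression kept minimal to avoid receptor reserve. Cells at 200 000/mL in PBS with 1 mM IBMX and 0.2% BSA. 10-point 5-fold dilution series, top 10 μM, tested in triplicate plates, 1 h at room temperature. HTRF cAMP read by time-resolved fluorescence.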

[15] = target: Prostacyclin receptor (Rattus norvegicus) (UniProt P43253); assay: Intrinsic activity at recombinant rat IP receptor expressed in CHO-K1 cells assessed as increase in intracellular cAMP level at 10 uM after 1 hr incubation by HTRF method relative to iloprost; type: functional, cell-based; outline: as §3
[16] = target: T4, Prostaglandin D2 receptor (Homo sapiens) (UniProt Q13258); assay: Intrinsic activity at recombinant human DP1 receptor expressed in CHO-K1 cells assessed as increase in intracellular cAMP level after 1 hr incubation by HTRF method relative to prostaglandin D2; type: functional, cell-based; outline: as §2
T4 sequence (whole entry): T1 sequence (Q13258 whole entry)

[17] = Half life in human microsomes; type: ADME, Microsome
[18] = Half life in rat microsomes; type: ADME, Microsome
Plasma = assay: Drug level in bile-duct cannulated rat plasma treated with 2-(((1r,4r)-4-(((4-chlorophenyl)(phenyl)carbamoyloxy)methyl)cyclohexyl)methoxy)acetic acid; type: ADME, cell-free

T2 sequence (P43119 whole entry): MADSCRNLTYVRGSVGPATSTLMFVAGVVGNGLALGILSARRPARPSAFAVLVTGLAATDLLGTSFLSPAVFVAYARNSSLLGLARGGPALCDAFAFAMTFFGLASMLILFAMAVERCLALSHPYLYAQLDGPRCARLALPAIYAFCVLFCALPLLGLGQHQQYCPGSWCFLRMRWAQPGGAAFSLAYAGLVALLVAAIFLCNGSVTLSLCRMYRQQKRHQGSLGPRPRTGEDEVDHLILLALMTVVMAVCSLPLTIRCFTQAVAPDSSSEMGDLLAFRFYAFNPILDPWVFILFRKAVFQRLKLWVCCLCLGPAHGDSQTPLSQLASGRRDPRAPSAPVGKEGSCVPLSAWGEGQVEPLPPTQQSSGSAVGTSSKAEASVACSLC
Chain of Prostaglandin E2 receptor EP4 subtype (Homo sapiens) (P35408 whole entry): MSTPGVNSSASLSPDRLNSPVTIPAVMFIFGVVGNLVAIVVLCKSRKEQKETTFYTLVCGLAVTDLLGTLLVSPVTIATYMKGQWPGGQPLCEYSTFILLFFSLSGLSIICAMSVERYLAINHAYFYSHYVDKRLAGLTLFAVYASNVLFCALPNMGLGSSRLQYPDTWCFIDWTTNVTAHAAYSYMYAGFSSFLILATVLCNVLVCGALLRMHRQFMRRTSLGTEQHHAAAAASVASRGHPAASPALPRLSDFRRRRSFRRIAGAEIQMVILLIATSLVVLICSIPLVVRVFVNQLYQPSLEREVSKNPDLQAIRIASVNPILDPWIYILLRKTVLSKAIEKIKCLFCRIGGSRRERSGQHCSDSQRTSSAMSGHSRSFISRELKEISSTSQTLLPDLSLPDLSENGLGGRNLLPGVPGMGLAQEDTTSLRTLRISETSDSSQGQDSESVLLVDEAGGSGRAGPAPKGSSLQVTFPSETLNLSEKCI
Chain of Prostacyclin receptor (Rattus norvegicus, UniProt P43253) (P43253 whole entry): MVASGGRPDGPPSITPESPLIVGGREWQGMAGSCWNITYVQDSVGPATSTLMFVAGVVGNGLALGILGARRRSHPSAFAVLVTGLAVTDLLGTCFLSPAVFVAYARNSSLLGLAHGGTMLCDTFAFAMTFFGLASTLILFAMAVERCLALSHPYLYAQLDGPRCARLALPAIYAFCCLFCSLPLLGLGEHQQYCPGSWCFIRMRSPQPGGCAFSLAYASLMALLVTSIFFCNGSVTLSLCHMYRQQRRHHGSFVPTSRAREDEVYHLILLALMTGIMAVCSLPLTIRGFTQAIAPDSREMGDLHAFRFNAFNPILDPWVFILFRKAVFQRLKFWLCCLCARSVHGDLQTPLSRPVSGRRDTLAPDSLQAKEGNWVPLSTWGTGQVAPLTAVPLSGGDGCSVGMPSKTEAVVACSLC
Chain of Prostacyclin receptor (Rattus norvegicus) (P43253 whole entry): as above
Chain of Prostaglandin E2 receptor EP2 subtype (Homo sapiens) (P43116 whole entry): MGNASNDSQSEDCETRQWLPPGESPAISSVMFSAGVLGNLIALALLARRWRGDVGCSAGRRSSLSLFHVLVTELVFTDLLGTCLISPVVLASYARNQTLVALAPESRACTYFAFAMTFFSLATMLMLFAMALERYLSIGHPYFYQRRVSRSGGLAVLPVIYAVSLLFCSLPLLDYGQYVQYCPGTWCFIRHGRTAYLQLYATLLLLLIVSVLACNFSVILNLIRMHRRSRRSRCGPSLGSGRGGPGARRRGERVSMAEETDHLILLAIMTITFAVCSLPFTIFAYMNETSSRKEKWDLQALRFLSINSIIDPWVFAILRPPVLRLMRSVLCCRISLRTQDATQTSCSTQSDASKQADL

Row | Compound | Ratio IC50/EC50 (Prostacyclin receptor [4]) | Ratio EC50 [5] | other results
1 | CC(C)N(CCCCOCC(=O)NS(C)(=O)=O)c1cnc(-c2ccccc2)c(-c2ccccc2)n1 [SELEXIPAG] | 2 to 10 | 10 to 30 | EC50 (Prostacyclin receptor [1]): 0.2 µM; EC50 [2]: 0.1 µM; EC50 (Prostacyclin receptor [3]): 0.006 µM
2 | O=C(O)COC[C@H]1CC[C@H](COC(=O)N(c2ccccc2)c2cccc(F)c2)CC1 | 2 to 10 | 10 to 30 | Activity (Prostacyclin receptor [6]): Active; clearance [7]: 20 mL/min/kg; inhibition (Rattus norvegicus [8]): Dose-dependent effect; AUC (Rattus norvegicus [9]): 7900 ng·h/mL; Vd [10]: 2.74 L/kg; Activity [11]: Active; Activity [12]: inactive; Activity [13]: inactive
3 | COc1cccc(N(C(=O)OC[C@H]2CC[C@H](COCC(=O)O)CC2)c2ccccc2)c1 | 2 to 10 | 10 to 30 | AUC (Rattus norvegicus [9]): 1900 ng·h/mL; Vd [10]: 6.3 L/kg
4 | O=C(O)COC[C@H]1CC[C@H](COC(=O)N(c2ccccc2)c2ccc(F)cc2)CC1 | 2 to 10 | 10 to 30 | clearance [7]: 30 mL/min/kg; AUC (Rattus norvegicus [9]): 7900 ng·h/mL; Vd [10]: 6.2 L/kg
5 | O=C(O)COC[C@H]1CC[C@H](COC(=O)N(c2ccccc2)c2ccc(F)c(F)c2)CC1 | 2 to 10 | 10 to 30 | clearance [7]: 10 mL/min/kg; AUC (Rattus norvegicus [9]): 4500 ng·h/mL; Vd [10]: 1.1 L/kg
6 | O=C(O)COC[C@H]1CC[C@@H](COC(=O)N(c2ccccc2)c2cccc(F)c2)CC1 | 2 to 10 | 10 to 30 | 
7 | O=C(O)COC[C@H]1CC[C@H](COC(=O)N(c2ccccc2)c2ccccc2)CC1 | 2 to 10 | 10 to 30 | 
8 | O=C(O)COC[C@H]1CC[C@@H](COC(=O)N(c2ccccc2)c2ccccc2)CC1 | 2 to 10 | 10 to 30 | 
9 | O=C(O)COC[C@H]1CC[C@H](COC(=O)N(c2ccc(F)cc2)c2ccc(F)cc2)CC1 | 2 to 10 | 10 to 30 | 
10 | O=C(O)COC[C@H]1CC[C@@H](COC(=O)N(c2ccccc2)c2cccc(Cl)c2)CC1 |  |  | Intrinsic activity (Prostacyclin receptor [14]): 80%; Intrinsic activity [15]: 88%; Intrinsic activity [16]: 30%; half-life [17]: > 1 h; half-life [18]: > 1 h
11 | O=C(O)COC[C@H]1CC[C@H](COC(=O)N(c2ccccc2)c2ccc(F)c(Cl)c2)CC1 | 2 to 10 | 10 to 30 | 
12 | COc1ccc(N(C(=O)OC[C@H]2CC[C@H](COCC(=O)O)CC2)c2cccc(F)c2)cc1 | 2 to 10 | 10 to 30 | 
13 | O=C(COC[C@H]1CC[C@H](COC(=O)N(c2ccc(O)cc2)c2ccc(Cl)cc2)CC1)NCCS(=O)(=O)O |  |  | Drug metabolism (Plasma): Metabolite_Detected
14 | O=C(O)COC[C@H]1CC[C@H](COC(=O)N(c2ccc(Cl)cc2)c2cccc(F)c2)CC1 | 2 to 10 | 10 to 30 | 
15 | O=C(O)COC[C@H]1CC[C@H](COC(=O)N(c2cccc(F)c2)c2ccc(Cl)c(F)c2)CC1 | 2 to 10 | 10 to 30 | 
16 | CC#CCC(C)[C@H](O)/C=C/[C@@H]1[C@H]2C/C(=C/CCCC(=O)O)C[C@H]2C[C@H]1O (stereo not given in full) [ILOPROST] |  |  | Activity [11]: Active
17 | COc1ccc(N(C(=O)OC[C@H]2CC[C@H](COCC(=O)O)CC2)c2ccccc2)cc1 | 2 to 10 | 10 to 30 | clearance [7]: 56.7 mL/min/kg; AUC (Rattus norvegicus [9]): 3400 ng·h/mL; Vd [10]: 0.71 L/kg
18 | O=C(O)COC[C@H]1CC[C@H](COC(=O)N(c2ccc(F)cc2)c2cccc(F)c2)CC1 | 2 to 10 | 10 to 30 | 
19 | O=C(O)COC[C@H]1CC[C@H](COC(=O)N(c2ccccc2)c2ccc(Cl)c(F)c2)CC1 | 2 to 10 | 10 to 30 | clearance [7]: 13.3 mL/min/kg; AUC (Rattus norvegicus [9]): 2600 ng·h/mL; Vd [10]: 3.5 L/kg
20 | COc1ccc(N(C(=O)OC[C@H]2CC[C@@H](COCC(=O)O)CC2)c2ccccc2)cc1 | 2 to 10 | 10 to 30 | 
21 | Cc1ccc(N(C(=O)OC[C@H]2CC[C@H](COCC(=O)O)CC2)c2ccccc2)cc1 | 2 to 10 | 10 to 30 | 
22 | CC(C)N(CCCCOCC(=O)O)c1cnc(-c2ccccc2)c(-c2ccccc2)n1 |  |  | Activity (Prostacyclin receptor [6]): Active
23 | O=C(O)COC[C@H]1CC[C@H](COC(=O)N(c2ccc(O)cc2)c2ccc(Cl)cc2)CC1 |  |  | Drug metabolism (Plasma): Metabolite_Detected
